Source: ChEMBL document CHEMBL4513216, “Probing the Open Global Health Chemical Diversity Library for Multistage-Active Starting Points for Next-Generation Antimalarials” (ACS Infect Dis, 2020)

Test: Toxicity liver stage against HepG2, at 10uM
Type: cell-based
Parameters: test concentration 10 uM, cell line HepG2-A16-CD81EGFP
Details: human, HepG2-A16-CD81EGFP cells; read-out: INHIBITION
Outline: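 Uninfected HepG2-A16-CD81EGFP cells, 3 × 10^3 per well, 1536-well, plated on prespotted compound at 10 μM final, parasite-free screening media added to match infected plates; puromycin 10 μM positive, DMSO 0.5% negative; run in parallel with 48 h PbLuc assay at 37 °C, 5% CO2; viability by CellTiter-Glo luminescence, normalized to controls.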

Which cytotoxicity at 10 µM does the source give for `Cc1cccc(NC(=O)C2CC(=O)n3cnnc3S2)c1` (stereo not given) here?
The cytotoxicity at 10 µM was 2.37%.

Which cytotoxicity at 10 µM does the source give for `CS(=O)(=O)NC[C@H]1OC[C@@H](NC2CCC(F)(F)CC2)[C@@H]1O` here?
The cytotoxicity at 10 µM was 0.644%.

Which cytotoxicity at 10 µM does the source give for `CN1Cc2cc(F)ccc2N(CC(O)C(F)(F)F)CCC1=O` (stereo not given) here?
The cytotoxicity at 10 µM was 1.06%.

Which cytotoxicity at 10 µM does the source give for `O=C(NCCC(O)c1ccco1)c1ccco1` (stereo not given) here?
Its cytotoxicity at 10 µM is 7.94%.

For `Cc1cccc(CS(=O)(=O)NCc2nn(C)c3c2CCCC3)c1`, which cytotoxicity at 10 µM is on record?
Its cytotoxicity at 10 µM is 2.37%.

With `Cc1nc(-c2cnn(C)c2)nc2c1CN(C(=O)c1cccnc1)CC2` as the compound, how does the cytotoxicity at 10 µM read?
The cytotoxicity at 10 µM was 2.68%.

With `Cc1noc([C@@H]2C[C@H]3OCC[C@H]3N(S(=O)(=O)c3ccccc3)C2)n1` as the compound, how does the cytotoxicity at 10 µM read?
Its cytotoxicity at 10 µM is -126%.

With `CC(C)c1ncc(CN2CCCC(CO)C2)cn1` (stereo not given) as the compound, how does the cytotoxicity at 10 µM read?
Its cytotoxicity at 10 µM is -1.49%.

Which cytotoxicity at 10 µM does the source give for `OCc1cn(Cc2cccc(C(F)(F)F)c2)nn1` here?
Its cytotoxicity at 10 µM is 8.02%.

Which cytotoxicity at 10 µM does the source give for `O=C(c1cnc(-c2ccccc2)s1)N1CCC2(CC1)OCCO2` here?
Its cytotoxicity at 10 µM is 2.42%.

Which cytotoxicity at 10 µM does the source give for `CCC(=O)NC(CC(C)C)c1cccs1` (stereo not given) here?
Its cytotoxicity at 10 µM is 6.18%.

Which cytotoxicity at 10 µM does the source give for `CC(CNC(=O)c1cccnc1O)Cn1cccn1` (stereo not given) here?
Its cytotoxicity at 10 µM is 0.144%.

Which cytotoxicity at 10 µM does the source give for `CC(=O)c1sc(C(NC(=O)c2ccccc2)C2CC2)nc1C` (stereo not given) here?
Its cytotoxicity at 10 µM is -15.5%.

Which cytotoxicity at 10 µM does the source give for `Cc1ccc(OCC(=O)NCc2sccc2C)nc1` here?
Its cytotoxicity at 10 µM is -0.509%.

With `O=c1c2cccnc2cnn1CC(O)c1ccc(F)c(F)c1` (stereo not given) as the compound, how does the cytotoxicity at 10 µM read?
Its cytotoxicity at 10 µM is -7.44%.

For `CN(CCCc1cc(-c2cccc(F)c2)n[nH]1)C(=O)CCn1cncn1`, which cytotoxicity at 10 µM is on record?
The cytotoxicity at 10 µM was -132%.

With `O=C(c1cccnc1)N(CCO)Cc1cc(Br)ccc1F` as the compound, how does the cytotoxicity at 10 µM read?
The cytotoxicity at 10 µM was 12.7%.

With `CN(CC(N)=O)C(=O)c1csc(Br)c1` as the compound, how does the cytotoxicity at 10 µM read?
Its cytotoxicity at 10 µM is 3%.

For `O=C(c1ccoc1)N1CC[C@H]2C[C@@H](c3ccncn3)O[C@@H]2C1`, which cytotoxicity at 10 µM is on record?
The cytotoxicity at 10 µM was -76.1%.

With `COc1ccc(Cn2c(CCc3c(C)n[nH]c3C)n[nH]c2=O)cc1` as the compound, how does the cytotoxicity at 10 µM read?
Its cytotoxicity at 10 µM is -144%.

For `Cc1ccccc1OCC1CCCN(C(=O)Cc2c[nH]c(=O)[nH]c2=O)C1` (stereo not given), which cytotoxicity at 10 µM is on record?
The cytotoxicity at 10 µM was -136%.

Which cytotoxicity at 10 µM does the source give for `CCc1nc(CN(C)C(=O)CSC)no1` here?
The cytotoxicity at 10 µM was 2.25%.

With `Cc1nnc(CCNC(=O)[C@H]2CNC[C@@H](C(=O)N3CCCC3)C2)s1` as the compound, how does the cytotoxicity at 10 µM read?
Its cytotoxicity at 10 µM is -113%.

Which cytotoxicity at 10 µM does the source give for `COc1c(C)cc(C(C(=O)O)N(C)Cc2ccn[nH]2)cc1C` (stereo not given) here?
Its cytotoxicity at 10 µM is 2.82%.

For `CN(C)C(=O)c1nc(CN2CC(c3ccccc3)CC2=O)no1` (stereo not given), which cytotoxicity at 10 µM is on record?
The cytotoxicity at 10 µM was 0.624%.

Which cytotoxicity at 10 µM does the source give for `CC(C)n1cnnc1CN(C)C(=O)c1ccc[nH]1` here?
The cytotoxicity at 10 µM was -0.371%.

For `Cc1ccc(CN2CC[C@@]3(O)CCN(S(=O)(=O)N(C)C)C[C@H]3C2)cc1C`, which cytotoxicity at 10 µM is on record?
The cytotoxicity at 10 µM was -1.42%.

With `COc1ccc(CCN2C(=O)O[C@@H]3CN(C4CCOCC4)C[C@@H]32)cc1` as the compound, how does the cytotoxicity at 10 µM read?
The cytotoxicity at 10 µM was 6.86%.

For `CS(=O)(=O)c1ccc(C(=O)NCCNc2ncccn2)cc1`, which cytotoxicity at 10 µM is on record?
Its cytotoxicity at 10 µM is -5.15%.

Which cytotoxicity at 10 µM does the source give for `Cc1nc(C)n(CC2CN(CCOc3cccc(C#N)c3)CCO2)n1` (stereo not given) here?
The cytotoxicity at 10 µM was -13.2%.

With `CC(C)n1cc(CN2CCCN(C(=O)CC3CCCO3)CC2)cn1` (stereo not given) as the compound, how does the cytotoxicity at 10 µM read?
Its cytotoxicity at 10 µM is -12.4%.

Which cytotoxicity at 10 µM does the source give for `Cn1cc(NC(=O)C2CC(c3ccccc3)C2)ccc1=O` (stereo not given) here?
Its cytotoxicity at 10 µM is -4.42%.

Which cytotoxicity at 10 µM does the source give for `COc1ncccc1C(=O)N1CCCC(n2ccnc2)C1` (stereo not given) here?
Its cytotoxicity at 10 µM is -5.1%.

For `CN(Cc1ccncc1)C(=O)NCc1nnc2n1CCCCC2`, which cytotoxicity at 10 µM is on record?
The cytotoxicity at 10 µM was -26%.

Which cytotoxicity at 10 µM does the source give for `Cc1cnn(CC2CN(Cc3nc(-c4cccnc4)no3)CCO2)c1` (stereo not given) here?
The cytotoxicity at 10 µM was -20.5%.

With `NC(=O)NC(=O)CCN1CCCN(c2nccs2)CC1` as the compound, how does the cytotoxicity at 10 µM read?
The cytotoxicity at 10 µM was 11.1%.

Which cytotoxicity at 10 µM does the source give for `Cc1cc(C)n(CC2CCCCN2CCCS(N)(=O)=O)n1` (stereo not given) here?
The cytotoxicity at 10 µM was 6.28%.

With `O=C(Cc1ccccn1)N1CCN(C(=O)c2cccc3[nH]ncc23)CC1` as the compound, how does the cytotoxicity at 10 µM read?
Its cytotoxicity at 10 µM is -2.48%.

For `Cn1cnnc1C1CCCN(C(=O)NCCc2ccccc2F)C1` (stereo not given), which cytotoxicity at 10 µM is on record?
The cytotoxicity at 10 µM was -1.88%.

Which cytotoxicity at 10 µM does the source give for `Cc1noc(C2CN(Cc3ccc4c(c3)CCO4)C2)n1` here?
Its cytotoxicity at 10 µM is -0.478%.

With `O=C(c1cscn1)N1CCC2(CCN(Cc3cccs3)CC2)C1` as the compound, how does the cytotoxicity at 10 µM read?
The cytotoxicity at 10 µM was 3.91%.

For `CN(C)CCN1CCc2c(nnn2C)C1COCc1ccccc1` (stereo not given), which cytotoxicity at 10 µM is on record?
The cytotoxicity at 10 µM was -90.3%.

Which cytotoxicity at 10 µM does the source give for `Cc1nc(CN2C(=O)C[C@@H]3[C@@H]2CCN3CC2CCOCC2)cs1` here?
Its cytotoxicity at 10 µM is -135%.

With `Cc1ccc(NC2COC3(CCN(Cc4ccn(C)n4)CC3)C2)nn1` (stereo not given) as the compound, how does the cytotoxicity at 10 µM read?
The cytotoxicity at 10 µM was -1.68%.

Which cytotoxicity at 10 µM does the source give for `O=C(Nc1cnccn1)[C@H]1CC[C@@H]2[C@@H](CCN2Cc2ccccn2)O1` here?
Its cytotoxicity at 10 µM is -139%.
